For 1 molecule, selectivity ratio and Activity results are on record in ChEMBL document CHEMBL4311977, “Design and synthesis of parthenolide and 5-fluorouracil conjugates as potential anticancer agents against drug resistant hepatocellular carcinoma” (Eur J Med Chem, 2019).

Molecules are shown by their SMILES. Calls of active or inactive are those of the source. The calls are words filed in the database; no cut-off is given here.

Data set [1] is described as follows: Therapeutic index, ratio of IC50 for mouse 3T3 cells to IC50 for human Bel7402 cells. Particulars: mouse 3T3 cells versus human Bel7402 cells, read-out: TI. It counts as toxicity.
The nature of data set [2]: Therapeutic index, ratio of IC50 for mouse 3T3 cells to IC50 for human Bel7402/5-FU cells. It counts as toxicity. Conditions: mouse 3T3 cells versus human Bel7402/5-FU cells, read-out: TI.
Data set [3] relates to Bel7402/5-FU. As to the kind of experiment: Down regulation of ABCG2 expression in human Bel7402/5-FU cells incubated for 24 hrs by western blot analysis. It counts as functional, cell-based. The method, boiled down:
(§1)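 Bel-7402/5-FU cells were seeded at 5 × 10⁵ per well and left 12 h, then treated with four concentrations (0.5, 1, 2, 5) for 24 h. Cells were PBS-washed and lysed in RIPA on ice for 30 min, then denatured at 100 °C for 5 min. Lysates went through SDS-PAGE and PVDF transfer, 5% milk blocking for 1 h at room temperature, primary antibodies, and HRP secondary for 2 h at room temperature.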

Data set [4] relates to Bel7402/5-FU. As to the kind of experiment: Induction of apoptosis in human Bel7402/5-FU cells assessed as increase in irregular nuclear morphology incubated for 48 hrs by DAPI staining based fluorescence microscopic analysis. It counts as functional, cell-based. A digest of the protocol: (§2)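 Bel-7402/5-FU cells were seeded at 5 × 10⁵ per well and left 12 h, then exposed at three concentrations (1, 2, 5) for 48 h. Cells were washed three times in PBS and stained with DAPI for 10 min at room temperature. Nuclear morphology was scored by fluorescence microscopy.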

In data set [5] the test system is Bel7402/5-FU. Briefly: Induction of apoptosis in human Bel7402/5-FU cells assessed as downregulation of Bcl-xl expression at 0.5 to 5 uM incubated for 24 hrs by Western blot analysis. It counts as functional, cell-based. The method, boiled down:
as §1
A general note: Immunoblotting shows a protein as a band on a membrane.

In data set [6] the test system is Bel7402/5-FU. As to the kind of experiment: Induction of apoptosis in human Bel7402/5-FU cells assessed as increase in apoptotic bodies incubated for 48 hrs by DAPI staining based fluorescence microscopic analysis. It counts as functional, cell-based. The method, boiled down: as §2
The subject of data set [7] is Bel7402/5-FU. As to the kind of experiment: Induction of apoptosis in human Bel7402/5-FU assessed as necrotic cells at 5 uM incubated for 48 hrs by annexinV-FITC/propidium iodide staining based flow cytometry (reference value: 0.157 %).
Data set [8] relates to Bel7402/5-FU. Briefly: Induction of apoptosis in human Bel7402/5-FU assessed as early apoptotic cells at 5 uM incubated for 48 hrs by annexinV-FITC/propidium iodide staining based flow cytometry (reference value: 20.1 %). A general note: A flow cytometer gives signals particle by particle.
Data set [9] deals with Bel7402/5-FU. Briefly: Induction of apoptosis in human Bel7402/5-FU assessed as apoptotic cells at 0.5 uM incubated for 48 hrs by annexinV-FITC/propidium iodide staining based flow cytometry (reference value: 3.37 +/- 0.47 %).

As for `C=C1C(=O)O[C@H]2[C@H]1CC/C(COC(=O)Cn1cc(F)c(=O)n(Cc3ccc(C(F)(F)F)cc3)c1=O)=C\CC[C@@]1(C)O[C@@H]21`, the selectivity ratio in data set [1] and in [2] was 2.3 in each case. The Activity entry in data set [3] is “Dose-dependent effect”; in data set [4], “Dose-dependent effect”; in data set [6] it was “Dose-dependent effect”; in [7] it was 1.49 - 1.75%; in data set [8] it was 18.1 - 82.7%; in [9], 3.97%. The result in [5] was Active.
